Active and inactive are the calls of the source. The calls are words filed in the database; no cut-off is given here. Where only a bound is given, the exact number is not on record here.

Experiment [1] addresses T1, von Hippel-Lindau disease tumor suppressor/Histone-lysine N-methyltransferase EZH2 (Homo sapiens, UniProt Q15910+P40337). Nature of the experiment: PROTAC activity at VHL/EZH2 degradation in hMLLr AML cell line EOL1 cells assessed as protein degradation at 1 uM measured after 24 hrs by Western blot analysis. The class given is cell-based. An outline of the steps: (§1)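 Cells were seeded at 0.5–2 million per well and treated for 24 h, or for the stated times at 300 nM in the time course. Lysis was in RIPA with protease inhibitors; ~10 μg protein was run on SDS-PAGE and blotted to PVDF. Detection used fluorescent immunoblotting for EZH2, EED and SUZ12, with β-actin as loading control. Blots are representative of two biological experiments.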

Experiment [2] addresses T1, von Hippel-Lindau disease tumor suppressor/Histone-lysine N-methyltransferase EZH2. Nature of the experiment: PROTAC activity at VHL/EZH2 degradation in MLLr AML cell line human EOL1 cells assessed as protein degradation at 0.5 uM measured after 24 hrs by Western blot analysis. The class given is cell-based. The procedure, abridged:
as §1
(A western blot detects proteins with antibodies after separation by electrophoresis.)

Experiment [3] shares this target. In words: PROTAC activity at VHL/EZH2 degradation in MLLr AML cell line human EOL1 cells assessed as protein degradation at 0.5 uM measured after 24 hrs in presence of 0.05 uM MLN4924 by Western blot analysis. Type of experiment: cell-based. An outline of the steps: (§2)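 EOL-1 cells were pre-treated for 2 h with MLN4924 (0.05 μM), EPZ-6438 (5 μM) or VHL-1 (5 μM), then given 0.5 μM degrader for 24 h. EZH2 was assessed by Western blot against β-actin. Blots are representative of two biological experiments.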

Experiment [4] has the same target. Nature of the experiment: PROTAC activity at VHL/EZH2 degradation in MLLr AML cell line human EOL1 cells assessed as protein degradation at 0.5 uM measured after 24 hrs in presence of 5 uM VHL-1 by Western blot analysis. Type of experiment: cell-based. An outline of the steps: as §2
Experiment [5] has as its target Histone-lysine N-methyltransferase EHMT2 (Homo sapiens) (UniProt Q96KQ7). Nature of the experiment: Inhibition of human G9a assessed as methyltransferase activity using Histone H3 as substrate at 10 uM by radioisotope based MT HotSpot assay relative to control. An outline of the steps:
(§3)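 Radioisotope-based methyltransferase assay (MT HotSpot) run by a contract lab. Compound was tested at 10 μM against a panel of 20 methyltransferases, in duplicate. Values are means ± SD of two replicates.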

Experiment [6] addresses Protein arginine N-methyltransferase 3 (Homo sapiens) (UniProt O60678). In words: Inhibition of human PRMT3 assessed as methyltransferase activity using Histone H3 as substrate at 10 uM by radioisotope based MT HotSpot assay relative to control. The procedure, abridged:
as §3

Experiment [7] concerns the target Protein arginine N-methyltransferase 8 (Homo sapiens) (UniProt Q9NR22). Nature of the experiment: Inhibition of human PRMT8 assessed as methyltransferase activity using Histone H4 as substrate at 10 uM by radioisotope based MT HotSpot assay relative to control. The procedure, abridged:
as §3

The target in experiment [8] is N-lysine methyltransferase KMT5A (Homo sapiens) (UniProt Q9NQR1). In words: Inhibition of human SET8 assessed as methyltransferase activity using Nucleosomes as substrate at 10 uM by radioisotope based MT HotSpot assay relative to control. An outline of the steps:
as §3

The target in experiment [9] is Histone-lysine N-methyltransferase SETD2 (Homo sapiens) (UniProt Q9BYW2). Nature of the experiment: Inhibition of human SETD2 assessed as methyltransferase activity using Oligo Nucleosomes as substrate at 10 uM by radioisotope based MT HotSpot assay relative to control. The procedure, abridged: as §3
The target in experiment [10] is Histone-lysine N-methyltransferase SUV39H1 (Homo sapiens) (UniProt O43463). Nature of the experiment: Inhibition of human SUV39H1 assessed as methyltransferase activity using Histone H3 as substrate at 10 uM by radioisotope based MT HotSpot assay relative to control. The procedure, abridged: as §3
Sequence of Histone-lysine N-methyltransferase SUV39H1 (Homo sapiens) (O43463 whole entry): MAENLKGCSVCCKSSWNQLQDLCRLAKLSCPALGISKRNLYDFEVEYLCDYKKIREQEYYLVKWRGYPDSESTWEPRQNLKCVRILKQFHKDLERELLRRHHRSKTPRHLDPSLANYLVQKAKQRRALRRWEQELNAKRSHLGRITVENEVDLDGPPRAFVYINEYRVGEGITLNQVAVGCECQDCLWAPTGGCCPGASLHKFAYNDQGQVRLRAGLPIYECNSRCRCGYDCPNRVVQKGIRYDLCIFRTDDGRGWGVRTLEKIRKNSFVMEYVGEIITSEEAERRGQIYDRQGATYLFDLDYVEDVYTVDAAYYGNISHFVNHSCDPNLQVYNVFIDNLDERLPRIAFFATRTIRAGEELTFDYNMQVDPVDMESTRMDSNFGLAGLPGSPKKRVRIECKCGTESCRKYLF
The target of experiment [11] is Histone-lysine N-methyltransferase EZH2 (Homo sapiens) (UniProt Q15910). Nature of the experiment: Inhibition of human EZH2 assessed as methyltransferase activity using Core Histone as substrate at 10 uM by radioisotope based MT HotSpot assay relative to control. The procedure, abridged: as §3
Sequence of Histone-lysine N-methyltransferase EZH2 (Homo sapiens) (Q15910 whole entry, looked up): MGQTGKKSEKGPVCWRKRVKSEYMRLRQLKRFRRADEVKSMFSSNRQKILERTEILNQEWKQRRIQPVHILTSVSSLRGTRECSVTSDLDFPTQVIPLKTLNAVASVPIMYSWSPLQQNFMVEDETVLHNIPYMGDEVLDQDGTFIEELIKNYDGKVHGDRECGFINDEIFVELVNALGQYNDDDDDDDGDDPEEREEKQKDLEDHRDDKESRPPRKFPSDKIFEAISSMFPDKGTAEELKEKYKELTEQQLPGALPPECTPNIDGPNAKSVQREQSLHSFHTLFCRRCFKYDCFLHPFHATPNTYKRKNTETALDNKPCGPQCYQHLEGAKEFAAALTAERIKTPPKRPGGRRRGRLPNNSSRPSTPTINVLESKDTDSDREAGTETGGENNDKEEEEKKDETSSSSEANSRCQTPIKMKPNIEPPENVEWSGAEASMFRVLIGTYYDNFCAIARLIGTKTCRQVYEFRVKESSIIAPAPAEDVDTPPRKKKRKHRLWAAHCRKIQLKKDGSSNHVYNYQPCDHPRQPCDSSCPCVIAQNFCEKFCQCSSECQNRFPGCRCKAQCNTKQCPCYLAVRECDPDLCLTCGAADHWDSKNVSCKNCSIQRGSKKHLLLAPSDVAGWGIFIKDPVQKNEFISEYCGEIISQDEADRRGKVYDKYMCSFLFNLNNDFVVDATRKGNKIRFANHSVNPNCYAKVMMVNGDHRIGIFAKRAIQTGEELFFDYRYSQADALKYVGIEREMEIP
The target of experiment [12] is T1, von Hippel-Lindau disease tumor suppressor/Histone-lysine N-methyltransferase EZH2. In words: PROTAC activity at VHL/EZH2 degradation in MLLr AML cell line human EOL1 cells assessed as protein degradation at 0.1 uM measured after 24 hrs by Western blot analysis. The class given is cell-based. An outline of the steps:
as §1

Experiment [13] has the same target. In words: PROTAC activity at VHL/EZH2 degradation in MLLr AML cell line human EOL1 cells assessed as protein degradation at 0.3 uM measured after 24 hrs by Western blot analysis. The class given is cell-based. The procedure, abridged: as §1
Another experiment deals with EOL1. Nature of the experiment: Anti-proliferative activity against human EOL1 cells assessed as cell viability measured after 5 days incubation by CCK-8 assay. Type of experiment: functional, cell-based. Particulars: EOL1, 120 h. An outline of the steps: (§4)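 Cells plated at 3,000–10,000 per well and exposed to serial dilutions for 5 days at 37 °C. CCK-8 (1x) was added for 2–4 h, with absorbance read at 450 nm against a 690 nm reference. IC50 was taken from curve fits. Leukemia lines were grown in RPMI-1640, K562 in IMDM and MDA-MB-468 in DMEM, all with 10 % FBS. Values are means ± SD of two biological experiments (three for BT549 and MDA-MB-468).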
(Tetrazolium dyes change colour on reduction, which living cells bring about.)

In a further experiment the test system is MV4-11. Nature of the experiment: Anti-proliferative activity against human MV4-11 cells assessed as cell viability measured after 5 days incubation by CCK-8 assay. Type of experiment: functional, cell-based. Conditions: MV4-11, 120 h. An outline of the steps: as §4
The target in experiment [14] is T1, von Hippel-Lindau disease tumor suppressor/Histone-lysine N-methyltransferase EZH2. In words: PROTAC activity at VHL/EZH2 degradation in human BT-549 cells assessed as protein degradation at 0.1 to 3 uM measured after 48 hrs by Western blot analysis. The class given is cell-based. Particulars: dose 0.1-3 µM. An outline of the steps:
(§5)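 BT549 (RPMI-1640) and MDA-MB-468 (DMEM) cells were treated for 48 h. RIPA lysates (~10 μg) were immunoblotted for EZH2 with β-actin as loading control. Blots are representative of three biological experiments.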

For experiment [15] the target is unchanged. Nature of the experiment: PROTAC activity at VHL/EZH2 degradation in human MDA-MB-468 cells assessed as protein degradation at 0.1 to 3 uM measured after 48 hrs by Western blot analysis. The class given is cell-based. Particulars: dose 0.1-3 µM. The procedure, abridged: as §5
The subject of experiment [16] is BT-549. Nature of the experiment: Inhibition of cell growth in human BT-549 cell spheroid TNBC model assessed as reduction in size of spheroid at 2.5 to 20 uM measured after 5 days by 3D cell culture assay. The class given is functional, cell-based. Conditions: dose 2.5-20 µM, time 5.0 day. The procedure, abridged:
(§6)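 BT549 cells were coated with nanoshuttle (1 μL per 2000 cells, 24 h) and magnetically levitated in low-adhesion plates. They were grown 7 days at 37 °C until a single solid spheroid formed, then treated 5 d with compound or DMSO. Spheroid area was measured from images, and viability by CellTiter-Glo 3D. Data are means ± SD of three biological experiments, analysed by one-way ANOVA.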

For experiment [17], the system named is BT-549. In words: Anti-proliferative activity against human BT-549 cells spheroid TNBC model assessed as decrease in cell viability at 2.5 to 20 uM by Cell Titer Glo 3D assay. The class given is functional, cell-based. Conditions: dose 2.5-20 µM. An outline of the steps: as §6
For orientation: Cellular ATP, detected with luciferase, serves as a proxy for viable cell number.

For experiment [18], the target named is Histone-lysine N-methyltransferase EHMT1 (Homo sapiens) (UniProt Q9H9B1). Nature of the experiment: Inhibition of human GLP assessed as methyltransferase activity using Histone H3 as substrate at 10 uM by radioisotope based MT HotSpot assay relative to control.
For experiment [19], the target named is Histone-lysine N-methyltransferase SUV39H2 (Homo sapiens) (UniProt Q9H5I1). Nature of the experiment: Inhibition of human SUV39H2 assessed as methyltransferase activity using Histone H3 as substrate at 10 uM by radioisotope based MT HotSpot assay relative to control.
Sequence of Histone-lysine N-methyltransferase SUV39H2 (Homo sapiens) (Q9H5I1 whole entry, looked up): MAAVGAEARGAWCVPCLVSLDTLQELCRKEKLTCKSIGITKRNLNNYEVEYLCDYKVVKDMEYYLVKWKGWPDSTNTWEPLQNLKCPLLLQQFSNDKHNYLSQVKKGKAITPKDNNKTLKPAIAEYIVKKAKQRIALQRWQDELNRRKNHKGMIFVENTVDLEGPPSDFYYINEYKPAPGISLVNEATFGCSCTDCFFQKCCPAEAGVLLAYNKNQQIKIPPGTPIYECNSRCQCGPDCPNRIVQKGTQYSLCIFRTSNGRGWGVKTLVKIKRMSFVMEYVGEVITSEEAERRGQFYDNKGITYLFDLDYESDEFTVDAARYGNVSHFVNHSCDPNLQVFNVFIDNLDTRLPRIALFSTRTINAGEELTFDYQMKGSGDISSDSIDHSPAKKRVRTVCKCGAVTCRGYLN

T1 sequence (P40337 whole entry, looked up): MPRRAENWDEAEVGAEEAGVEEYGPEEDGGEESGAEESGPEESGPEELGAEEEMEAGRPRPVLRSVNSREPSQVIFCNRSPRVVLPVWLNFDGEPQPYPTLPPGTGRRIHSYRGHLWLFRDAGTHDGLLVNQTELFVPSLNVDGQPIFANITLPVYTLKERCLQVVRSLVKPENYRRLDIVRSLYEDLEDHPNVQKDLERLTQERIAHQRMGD
T1 sequence (Q15910 whole entry, looked up): as the sequence (Q15910 whole entry, looked up) above
Sequence of Histone-lysine N-methyltransferase EHMT2 (Homo sapiens) (Q96KQ7 whole entry): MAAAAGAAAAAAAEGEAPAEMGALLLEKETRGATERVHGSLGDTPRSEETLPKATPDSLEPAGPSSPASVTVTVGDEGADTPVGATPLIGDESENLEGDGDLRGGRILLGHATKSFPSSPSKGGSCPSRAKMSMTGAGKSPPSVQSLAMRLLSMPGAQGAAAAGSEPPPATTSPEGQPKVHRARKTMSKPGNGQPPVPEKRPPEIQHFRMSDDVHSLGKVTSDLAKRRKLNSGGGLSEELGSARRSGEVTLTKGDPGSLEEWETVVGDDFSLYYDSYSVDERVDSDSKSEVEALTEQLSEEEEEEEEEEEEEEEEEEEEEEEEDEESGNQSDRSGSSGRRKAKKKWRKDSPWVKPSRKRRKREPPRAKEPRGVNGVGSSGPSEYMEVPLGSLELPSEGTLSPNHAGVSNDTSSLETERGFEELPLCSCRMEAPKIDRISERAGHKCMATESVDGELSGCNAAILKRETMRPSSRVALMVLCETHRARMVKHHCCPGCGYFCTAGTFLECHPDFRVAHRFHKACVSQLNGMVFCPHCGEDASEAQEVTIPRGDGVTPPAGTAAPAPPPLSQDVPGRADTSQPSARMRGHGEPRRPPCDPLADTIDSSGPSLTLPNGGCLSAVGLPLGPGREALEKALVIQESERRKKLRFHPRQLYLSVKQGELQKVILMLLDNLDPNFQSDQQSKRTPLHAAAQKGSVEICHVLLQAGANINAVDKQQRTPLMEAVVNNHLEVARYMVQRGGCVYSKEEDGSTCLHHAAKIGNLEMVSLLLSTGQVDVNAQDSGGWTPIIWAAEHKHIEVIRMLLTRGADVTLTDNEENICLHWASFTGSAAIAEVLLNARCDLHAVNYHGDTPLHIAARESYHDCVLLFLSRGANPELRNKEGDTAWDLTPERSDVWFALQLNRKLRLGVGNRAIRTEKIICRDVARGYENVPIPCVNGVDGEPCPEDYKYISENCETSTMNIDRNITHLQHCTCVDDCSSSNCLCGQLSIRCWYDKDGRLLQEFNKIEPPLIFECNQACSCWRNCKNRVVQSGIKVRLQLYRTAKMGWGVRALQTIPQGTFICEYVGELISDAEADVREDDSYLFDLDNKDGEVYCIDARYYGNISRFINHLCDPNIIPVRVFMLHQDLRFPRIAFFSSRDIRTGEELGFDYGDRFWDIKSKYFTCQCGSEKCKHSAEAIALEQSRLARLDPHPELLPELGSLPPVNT
Sequence of N-lysine methyltransferase KMT5A (Homo sapiens) (Q9NQR1 whole entry): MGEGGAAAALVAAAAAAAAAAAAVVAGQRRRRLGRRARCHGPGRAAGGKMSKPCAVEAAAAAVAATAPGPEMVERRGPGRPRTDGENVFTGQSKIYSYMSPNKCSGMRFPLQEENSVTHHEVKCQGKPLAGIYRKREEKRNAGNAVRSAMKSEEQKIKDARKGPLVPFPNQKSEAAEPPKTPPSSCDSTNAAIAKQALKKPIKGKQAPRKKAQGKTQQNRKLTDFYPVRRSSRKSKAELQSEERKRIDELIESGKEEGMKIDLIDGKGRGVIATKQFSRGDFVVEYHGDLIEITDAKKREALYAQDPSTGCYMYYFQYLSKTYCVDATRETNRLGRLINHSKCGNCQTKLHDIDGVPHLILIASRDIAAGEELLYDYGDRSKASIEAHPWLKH
Sequence of Protein arginine N-methyltransferase 8 (Homo sapiens) (Q9NR22 2-394 limits assumed): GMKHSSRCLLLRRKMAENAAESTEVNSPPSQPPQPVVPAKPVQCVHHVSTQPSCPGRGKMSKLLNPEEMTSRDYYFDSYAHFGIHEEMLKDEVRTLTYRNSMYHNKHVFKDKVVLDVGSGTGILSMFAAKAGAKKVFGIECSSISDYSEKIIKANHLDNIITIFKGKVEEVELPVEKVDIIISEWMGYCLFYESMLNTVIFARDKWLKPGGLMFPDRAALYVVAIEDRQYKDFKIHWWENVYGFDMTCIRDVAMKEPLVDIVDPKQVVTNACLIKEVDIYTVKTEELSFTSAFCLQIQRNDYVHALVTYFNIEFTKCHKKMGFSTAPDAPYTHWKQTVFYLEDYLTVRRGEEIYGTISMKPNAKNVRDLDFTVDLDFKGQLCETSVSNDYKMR
Sequence of Protein arginine N-methyltransferase 3 (Homo sapiens) (O60678 2-531 limits assumed): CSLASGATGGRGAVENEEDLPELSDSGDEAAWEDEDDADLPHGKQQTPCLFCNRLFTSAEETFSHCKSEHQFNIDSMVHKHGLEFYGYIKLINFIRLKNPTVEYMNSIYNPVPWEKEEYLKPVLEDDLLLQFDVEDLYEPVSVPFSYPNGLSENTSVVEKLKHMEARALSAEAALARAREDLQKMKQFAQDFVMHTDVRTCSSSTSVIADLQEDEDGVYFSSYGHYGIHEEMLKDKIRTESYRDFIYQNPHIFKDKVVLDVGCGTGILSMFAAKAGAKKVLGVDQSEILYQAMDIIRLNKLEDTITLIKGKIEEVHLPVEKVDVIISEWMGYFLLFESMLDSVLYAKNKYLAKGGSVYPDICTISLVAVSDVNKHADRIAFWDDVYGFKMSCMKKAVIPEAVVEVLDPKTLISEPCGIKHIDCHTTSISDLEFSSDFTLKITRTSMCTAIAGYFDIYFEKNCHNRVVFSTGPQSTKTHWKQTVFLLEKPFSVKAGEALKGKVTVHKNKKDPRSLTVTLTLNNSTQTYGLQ

With `CCN(c1cc(-c2ccc(CN3CCN(CCC(=O)NCCCCCCCCCCC(=O)N[C@H](C(=O)N4C[C@H](O)C[C@H]4C(=O)NCc4ccc(-c5scnc5C)cc4)C(C)(C)C)CC3)cc2)cc(C(=O)NCc2c(C)cc(C)[nH]c2=O)c1C)C1CCOCC1`, the Activity in experiment [1], in experiment [12] and in experiment [13] was 100% in each case. The outcome (in experiment [2]; in experiment [14]; in [15]; in the experiment with BT-549 [17]) was Active. Besides, the outcome in experiment [3] and in [4] was inactive. The inhibition in experiment [5], in experiment [6], in [7], in [8], in [9] and in [10] was less than 50% throughout. Also, the inhibition in experiment [18] and in experiment [19] was less than 50% in each case. For the same molecule, the inhibition entry (in experiment [11]; in the experiment with BT-549 [16]) was “Active” throughout. In addition, the IC50 (in general, the midpoint of a concentration-inhibition curve) in the experiment with EOL1 was 110 nM; in the experiment with MV4-11, 170 nM.

Values taken from ChEMBL document CHEMBL5543089, “Discovery of a novel, highly potent EZH2 PROTAC degrader for targeting non-canonical oncogenic functions of EZH2” (Eur J Med Chem, 2024).
